According to paper PMC9309012 (Journal of medicinal chemistry, 2021):
“Also recorded” adds a separate entry of the source.

Columns and labels:
[1] = test system: sensitive T. vaginalis strain; assay: Synergy of gold; assay type: cell-based, Trichomonas vaginalis; settings: 24 h
HeLa cells = assay: Cytotoxicity assay in human HeLa cells; assay type: cell-based; settings: for human cytotoxicity: HeLa cells, 48 h, described in words (Fig. 2-4)
T. foetus = assay: In vitro activity against T. foetus; assay type: cell-based; settings: compared with T. vaginalis F1623
TrxR in T. vaginalis = settings: read-out: IC50, TrxR inhibition; cited from earlier work
T. vaginalis F1623 [2] = settings: previously discovered; cited from earlier work
[3] = test system: T. vaginalis strains (four MzS, four MzR); assay: Drug susceptibility of Mz-sensitive and Mz-resistant T. vaginalis lines; assay type: cell-based, Trichomonas vaginalis; settings: for activity against Mz-resistant T. vaginalis lines: four Mz-resistant clinical isolates
Summary of the method: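 Trophozoites were cultured at 37 °C in TYM Diamond's medium with 180 μM ferrous ammonium sulphate. Compound stocks were diluted in PBS to 75 μM, then serially diluted 1:3. Plates held 5 × 10^3 trophozoites/well and were incubated 24 h at 37 °C anaerobically. ATP luminescence (BacTiter-Glo) read growth and viability, and curves gave EC50. Replicates: n≥3, mean + SEM. MzS versus MzR groups were compared by unpaired t-test.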

T. vaginalis F1623 [4] = assay: T. vaginalis 24 h growth and survival assay; assay type: cell-based, Trichomonas vaginalis; settings: for trichomonacidal activity: T. vaginalis F1623, 24 h, described in words (Fig. 2-4); for reduced trichomonacidal activity compared to the chloride counterparts: bromide and iodide vs chloride complexes (4, 10)
T. foetus D1 = assay: Murine vaginal trichomonad infection model; assay type: in vivo, BALB/cJ mice; settings: 4 days after infection, Wright-Giemsa stain
[5] = intravaginal administration compared to a single oral dose; cited from earlier work
[6] = tributyl vs triethyl phosphine compound

Compound | human cytotoxicity (HeLa cells) | trichomonacidal activity (T. vaginalis F1623 [4]) | also measured
CC(=O)OC[C@H]1O[C@@H]([S-])[C@H](OC(C)=O)[C@@H](OC(C)=O)[C@@H]1OC(C)=O.CCP(CC)CC.[Au+] [AF, reference compound] | slightly more toxic against human cells than the parasite |  | interference or synergy with the activity of Mz [1]: neither compound 4 nor AF interfered or synergized; activity against T. foetus in vitro (T. foetus): as active against T. foetus in vitro as they were against T. vaginalis; IC50 (TrxR in T. vaginalis): ~100 nM; activity against T. vaginalis / trichomonads (T. vaginalis F1623 [2]): low μM range; activity against Mz-resistant T. vaginalis lines [3]: sensitive
OCC1OC([S-])C(O)C(O)C1O.[Au+] (stereo not drawn) [ATG, 3,4,5-trihydroxy-6-(hydroxymethyl)oxane-2-thiolate gold (I), reference compound] |  | barely showed activity | 
O.O=C([O-])CC([S-])C(=O)[O-].[Au+].[Na+].[Na+] (stereo not drawn) [ATM, (1,2-Dicarboxyethylthio) disodium salt hydrate gold(I), reference compound] |  | barely showed activity | 
CC[P+](CC)(CC)[Au-][S]C(CC(=O)O)C(=O)O (stereo not drawn) [Compound 2, S-Triethylphosphine gold(I) thiomalic acid] | toxic in human cells | improved trichomonacidal activity similar to AF | 
CC[P](CC)(CC)[Au][c]1n(-c2c(C)cc(C)cc2C)cc[n+]1-c1c(C)cc(C)cc1C.[Cl-] [Compound 3, [Triethylphosphine-(bis(2,4,6-trimethylphenyl)imidazol-2-ylidene)]gold(I) chloride] | strongly increased human cytotoxicity | did not enhance trichomonacidal activity | 
CCP(CC)CC.[Au+].[Cl-] [Compound 4, (Tri-n-ethylphosphine)gold(I) chloride] | markedly reduced human cytotoxicity; also recorded: decreased human cytotoxicity | slightly increased activity against T. vaginalis; also recorded: low μM range | interference or synergy with the activity of Mz [1]: neither compound 4 nor AF interfered or synergized; histological analysis of vaginal tract (T. foetus D1): disappearance of T. foetus trophozoites from the vaginal lumen; activity against T. foetus in vitro (T. foetus): as active against T. foetus in vitro as they were against T. vaginalis; activity against Mz-resistant T. vaginalis lines [3]: sensitive
C[P+](C)(C)[Au-][Cl] [Compound 10, (Tri-n-methylphosphine)gold(I) chloride] | decreased human cytotoxicity | low μM range | activity against T. foetus in vitro (T. foetus): as active against T. foetus in vitro as they were against T. vaginalis; activity against Mz-resistant T. vaginalis lines [3]: sensitive
C[P+](C)(C)[Au-][P+](C)(C)C.[Cl-] [Compound 13, Bis(trimethylphosphine)gold(I) chloride] | as or moderately more active | as or moderately more active | 
CCC[P+](CCC)(CCC)[Au-][P+](CCC)(CCC)CCC.[Cl-] [Compound 15, Bis(tri-n-propylphosphine)gold(I) chloride] | as or moderately more active | as or moderately more active | 
CC(C)[P+]([Au-][P+](C(C)C)(C(C)C)C(C)C)(C(C)C)C(C)C.[Cl-] [Compound 16, Bis(triisopropylphosphine)gold(I) chloride] | as or moderately more active | as or moderately more active | 
CC(C)(C)[PH+](C(C)(C)C)C(C)(C)C.[Cl][Au] [Compound 17, (Tri-tert-butylphosphine)gold(I) chloride] | inactive | inactive | 
Cc1ncc([N+](=O)[O-])n1CCO [Mz, metronidazole, reference compound] |  |  | decrease in systemic exposure [5]: 96–98%; loss in Mz susceptibility ([3]; four Mz-resistant lines compared to four susceptible lines): 20- to 100 fold
(1-Thio-β-D-glucopyranosato) (triethylphosphine) gold(I) [Compound 1] | toxic in human cells | improved trichomonacidal activity similar to AF | 
(2,3,4,6-Tetra-O-acetyl-1-thio-β-D-galacotopyranosato)(butylphosphine) gold(I) [Compound 5] |  |  | lower activity against human cells than triethyl partner (HeLa cells; [6]): ~ 10 fold; lower activity against T. vaginalis than triethyl partner (T. vaginalis F1623 [4]; [6]): ~ 10 fold
(Tri-n-butylphosphine)gold(I) chloride [Compound 9] | abolished all activity; also recorded: inactive | abolished all activity; also recorded: inactive | 
(Tri-n-propylphosphine)gold(I) chloride [Compound 11] | decreased human cytotoxicity | low μM range | 
(Triethylphosphine)gold(I) bromide [Compound 24] |  |  | reduced trichomonacidal activity compared to the chloride counterparts (T. vaginalis F1623 [4]): 5- to 10 fold
(Triethylphosphine)gold(I) iodide [Compound 26] |  |  | reduced trichomonacidal activity compared to the chloride counterparts (T. vaginalis F1623 [4]): 5- to 10 fold
(Triisopropylphosphine)gold(I) chloride [Compound 12] | decreased human cytotoxicity | low μM range | 
(Trimethylphosphine)gold(I) bromide [Compound 23] |  |  | reduced trichomonacidal activity compared to the chloride counterparts (T. vaginalis F1623 [4]): 5- to 10 fold
(Trimethylphosphine)gold(I) iodide [Compound 25] |  |  | reduced trichomonacidal activity compared to the chloride counterparts (T. vaginalis F1623 [4]): 5- to 10 fold
Bis(triethylphosphine)gold(I) chloride [Compound 14] | as or moderately more active | as or moderately more active | 
